Measurements from different studies.
Lines come from different studies, so protocols differ. pIC50: −log10 of the molar value.
Cell line: HEK293
Effect on: cell growth or viability

CO[C@H]1C[C@@H](C[C@H](C)[C@H]2CC(=O)[C@@H](C)/C=C(\C)[C@H](O)[C@H](OC)C(=O)[C@@H](C)C[C@@H](C)/C=C/C=C/C=C(\C)[C@H](OC)C[C@H]3CC[C@H](C)[C@](O)(O3)C(=O)C(=O)N3CCCC[C@@H]3C(=O)O2)CC[C@@H]1OCCO (racemic)
CC50 (MTT; 24 h): 63.7 µM

O=P(O)(O)c1cc2c(O)c(c1)Cc1cc(P(=O)(O)O)cc(c1O)Cc1cc(P(=O)(O)O)cc(c1O)Cc1cc(P(=O)(O)O)cc(c1O)Cc1cc(P(=O)(O)O)cc(c1O)Cc1cc(P(=O)(O)O)cc(c1O)Cc1cc(P(=O)(O)O)cc(c1O)Cc1cc(P(=O)(O)O)cc(c1O)C2
CC50 (MTT; 24 h): 608 µM

CCn1cc(C(=O)NCCNCCO)c(=O)c2cc(OC)c(OCc3cc(F)cc(F)c3)cc21
CC50 (resazurin; 20 h): > 32 µg/mL

Cc1c2ccncc2c(C)c2c1[nH]c1ccc(OCCN(C)C)cc12
pIC50 (MTS): 5.50

Cc1ccc2oc(-c3cc(NC(=O)Cc4ccccc4)ccc3Cl)nc2c1
CC50 (MTT; 24 h): > 400 µM

CC1c2cc(c(O)cc2O)C(C)c2cc(c(O)cc2O)C(C)c2cc(c(O)cc2O)C(C)c2cc1c(O)cc2O (stereo not drawn)
CC50 (ATP luminescence; 24 h): 21.2 µM

C[C@@H](c1cc(Cl)cc(Cl)c1)N(C)c1ncc2c(N)nc(N)nc2n1
CC50 (MTT; 24 h): 31.2 µM

CC(C)(O)c1coc(S(=O)(=O)NC(=O)Nc2c3c(cc4c2CCC4)CCC3)c1
viability (MTT; 10 µM; 4 h): 95.2%

CC/C(=C(\c1ccccc1)c1ccc(OCCN(C)C)cc1)c1ccccc1
CC50 (resazurin; 20 h): 5.62 µM
